Measured values as given in PMC2697266 (Nature, 2009).

Key:
[1] = 15N NMR relaxation, rotational correlation time; type: physicochemical; settings: 15N R2/R1 ratios, pH 7.0, 25°C; estimated
Method in brief: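 0.2-0.5 mM uniformly 15N-labeled JARID1A PHD3 (bacterial His6-SUMO fusion, cleaved, purified by Ni-NTA and gel filtration), free or with unlabeled H3 1-9 K4me3 peptide. R1 and R2 measured with standard pulse sequences at 25°C, 800 MHz with cryoprobe; correlation time estimated from R2/R1 ratios.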

[2] = system: JARID1APHD1 (the first PHD finger of JARID1A); assay: Biotinylated histone peptide pull-down, JARID1APHD1; type: binding, human; settings: 50mM Tris pH 7.5, 150mM NaCl; qualitative
Method in brief: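 Biotinylated histone peptides were bound to recombinant PHD protein and captured on avidin beads. Beads were washed extensively in 50mM Tris pH 7.5, 150mM NaCl (250mM for stringent washes), 0.05% NP-40, 0.3mg/ml BSA and 1mM DTT; bound protein was then assessed.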

Substance | rotational correlation time [1] [ns] | interaction with JARID1APHD1 in peptide pull-down [2]
JARID1APHD3: C-terminal PHD finger of JARID1A (amino acids 1601-1660) (EESDDENAVCAAQNCQRPCKDKVDWVQCDGGCDEWFHQVCVGVSPEMAENEDYICINCAK; left off: GST, end not stated, kept) | 3.5 | –
H3K4me0: unmodified H3K4 histone peptide | – | interacted
